In the library only some 2.9% were active in any assay of this set; here they are far more common.
CHO-K1 Ca ag = nonselective activator or artifact in parental CHO-K1 cells; Fluo-8 calcium fluorescence; scaled to maximal ATP response, vehicle zero; actives 0.48% (n = 360,000); activation, % at 3 µM; in the data active means activation above about 15%;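 further: untransfected CHO-K1 host cells lacking M1 receptor as counterscreen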
CHO-K1 Ca antag = M1 antagonist counterscreen hit in parental CHO-K1 cells; actives 0.6% (n = 360,000); ATP-induced calcium, Fluo-8 fluorescence; inhibition, % at 3 µM;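 active means inhibition above a per-plate cutoff, the plate's mean sample inhibition plus 3 SD, cut at about 24% in these data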;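 further: 0% = DMSO plus EC80 ATP and 100% = DMSO alone without ATP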
M1 PAM parental = counter-screen for M1 PAMs: effect in parental CHO-K1 cells | ATP EC20, Fluo-8 calcium fluorescence; 0% at ATP EC20, 100% at ATP max | activation, % at 3 µM | actives 0.02% (n = 360,000);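 active means activation above the run cutoff, the mean activation of all test compounds plus 3 SD, cut at about 40% in these data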;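 further: peak over basal fluorescence ratio in a 140 s read after ATP addition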
OX1R antag-1 = blocks the human orexin 1 receptor; OX1R-expressing cells, FRET antagonist read-out; O43613; actives 1.8% (n = 330,000); inhibition, % at 6.6 µM; in the data active means inhibition mostly above about 38%, no sharp cut-off; inactive means mostly below about 40%;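 further: 0% = agonist challenge alone and 100% = reference antagonist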
Target sequence (O43613 whole entry, looked up): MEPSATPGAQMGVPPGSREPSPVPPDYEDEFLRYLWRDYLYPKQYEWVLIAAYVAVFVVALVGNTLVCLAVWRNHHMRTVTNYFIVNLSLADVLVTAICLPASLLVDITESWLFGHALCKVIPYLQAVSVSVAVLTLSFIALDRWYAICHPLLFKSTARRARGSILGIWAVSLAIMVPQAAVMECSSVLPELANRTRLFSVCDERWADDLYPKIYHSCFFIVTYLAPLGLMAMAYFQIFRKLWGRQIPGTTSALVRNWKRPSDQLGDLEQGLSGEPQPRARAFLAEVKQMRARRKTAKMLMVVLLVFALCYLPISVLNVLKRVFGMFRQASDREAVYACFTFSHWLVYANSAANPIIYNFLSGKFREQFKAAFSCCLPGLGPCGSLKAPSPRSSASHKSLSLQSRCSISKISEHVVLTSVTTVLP
OX1R antag-2 = blocks the human orexin 1 receptor. inhibition, % at 5 µM. actives 0.43% (n = 330,000). AID 434989. O43613. CHO/OX1R cells, Fluo-8 calcium fluorescence, orexin A;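 active means inhibition above its plate's threshold, mean inhibition of all tested compounds on the plate plus 3 SD, cut at about 37% in these data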;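 further: 0% = orexin A challenge wells and 100% = SB-334867-A antagonist wells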
CHO parental Ca = signal in parental CHO cells, OX1R antagonist counter-screen; parental CHO-K1, ATP-induced calcium, Fluo-8 fluorescence; actives 0.63% (n = 330,000); inhibition, % at 5.6 µM;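 active means inhibition above that plate's mean sample inhibition plus 3 SD, cut at about 26% in these data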;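 further: 0% = ATP-challenged DMSO wells and 100% = DMSO wells without ATP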
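Material: parental CHO cells / Compound: single nominal dose of 5.6 µM per compound / Signal: Fluo-8 fluorescence / Replicates: singlicate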
Numbers without * were called inactive.

What do the screens show for `CC(=O)Nc1ccc(S(=O)(=O)N(C)CC(=O)OCC(=O)c2ccc3c(c2)NC(=O)CO3)cc1`?
CHO-K1 Ca ag: 4; CHO-K1 Ca antag: 4; M1 PAM parental: 8; OX1R antag-1: 2; OX1R antag-2: -4; CHO parental Ca: 1

How did O=c1[nH]c2c(=O)[nH]cnc2nc1-c1ccccc1 do in these assays?
CHO-K1 Ca ag: 0; CHO-K1 Ca antag: -3; M1 PAM parental: 4; OX1R antag-1: 40*; OX1R antag-2: 0; CHO parental Ca: -6

How did CC(Oc1ccc(Br)cc1)C(=O)Nc1nc(-c2ccccn2)cs1 (centres undefined) do in these assays?
CHO-K1 Ca ag: 1; CHO-K1 Ca antag: 15; M1 PAM parental: -21; OX1R antag-1: 40; OX1R antag-2: 9; CHO parental Ca: 35*

What do the screens show for `Cc1ccc(NC(=O)CCN2C(=O)c3ccccc3C2=O)c(C)c1`?
CHO-K1 Ca ag: 1; CHO-K1 Ca antag: -8; M1 PAM parental: 4; OX1R antag-1: 0; OX1R antag-2: -14; CHO parental Ca: -7

Results for Cc1noc(C)c1CSCC(=O)OCc1nnc(-c2ccc([N+](=O)[O-])cc2)o1 ?
CHO-K1 Ca ag: 6; CHO-K1 Ca antag: -21; M1 PAM parental: 14; OX1R antag-1: 47*; OX1R antag-2: 1; CHO parental Ca: -4

What do the screens show for `COc1ccc2c(C#CCCO)c(-c3ccc(S(C)(=O)=O)cc3)sc2c1`?
CHO-K1 Ca ag: 5; CHO-K1 Ca antag: 15; M1 PAM parental: -18; OX1R antag-1: 4; OX1R antag-2: 6; CHO parental Ca: 7

What do the screens show for `c1ccc(N(c2ccccc2)c2nc(-n3ccnc3)nc(-n3ccnc3)n2)cc1`?
CHO-K1 Ca ag: 6; CHO-K1 Ca antag: 5; M1 PAM parental: 16; OX1R antag-1: 42; OX1R antag-2: 82*; CHO parental Ca: 42*

How did NC(=O)N/N=C/c1coc2ccc(O)cc2c1=O do in these assays?
CHO-K1 Ca ag: 1; CHO-K1 Ca antag: -11; M1 PAM parental: 17; OX1R antag-1: 32; OX1R antag-2: -13; CHO parental Ca: -3

How did Cc1cc(C(=O)COC(=O)c2ccc([N+](=O)[O-])o2)c(C)n1CC1CCCO1 (centres undefined) do in these assays?
CHO-K1 Ca ag: 2; CHO-K1 Ca antag: -5; M1 PAM parental: 9; OX1R antag-1: 67*; OX1R antag-2: -12; CHO parental Ca: 0

Results for NS(=O)(=O)c1ccc(CCNC(=O)CSc2ccsc2[N+](=O)[O-])cc1 ?
CHO-K1 Ca ag: 0; CHO-K1 Ca antag: -10; M1 PAM parental: -6; OX1R antag-1: 44*; OX1R antag-2: -13; CHO parental Ca: -18

Results for COc1ccc(CCNc2nc3ccccc3n3nnnc23)cc1OC ?
CHO-K1 Ca ag: 2; CHO-K1 Ca antag: 27*; M1 PAM parental: 0; OX1R antag-1: 3; OX1R antag-2: -29; CHO parental Ca: -8

How did O=c1cc(-c2cccnc2)oc2c1ccc1ccccc12 do in these assays?
CHO-K1 Ca ag: 4; CHO-K1 Ca antag: -1; M1 PAM parental: 16; OX1R antag-1: 36*; OX1R antag-2: -12; CHO parental Ca: -3

How did CC(C)CN1C(=O)c2ccc(C(=O)Nc3ccccc3C(=O)O)cc2C1=O do in these assays?
CHO-K1 Ca ag: 1; CHO-K1 Ca antag: -5; M1 PAM parental: -1; OX1R antag-1: 15; OX1R antag-2: -36; CHO parental Ca: -5

How did C/C(=N\Nc1ccc([N+](=O)[O-])cc1)c1cc2ccccc2o1 do in these assays?
CHO-K1 Ca ag: 6; CHO-K1 Ca antag: 5; M1 PAM parental: 6; OX1R antag-1: 55*; OX1R antag-2: 55*; CHO parental Ca: 41*

Results for COc1ccccc1OCC(=O)N(Cc1nc(-c2ccccc2)no1)C(C)C ?
CHO-K1 Ca ag: 1; CHO-K1 Ca antag: -9; M1 PAM parental: 13; OX1R antag-1: 25; OX1R antag-2: 10; CHO parental Ca: -8

What do the screens show for `COc1ccccc1/C=C/CN1CCC(n2nccc2NC(=O)CCc2ccccc2)CC1`?
CHO-K1 Ca ag: 15*; CHO-K1 Ca antag: 24*; M1 PAM parental: -16; OX1R antag-1: 14; OX1R antag-2: -25; CHO parental Ca: 19

What do the screens show for `CC(C)CNC(=O)CSc1nc(-c2cccs2)cc(C(F)(F)F)n1`?
CHO-K1 Ca ag: -1; CHO-K1 Ca antag: 24*; M1 PAM parental: -6; OX1R antag-1: 14; OX1R antag-2: -30; CHO parental Ca: -16

What do the screens show for `CCn1c(CN(C)c2ccccc2)nc2ccccc21`?
CHO-K1 Ca ag: 2; CHO-K1 Ca antag: -10; M1 PAM parental: 16; OX1R antag-1: 16; OX1R antag-2: -15; CHO parental Ca: -18

Results for Cc1ccc(NS(=O)(=O)c2ccc(C(=O)N3CCCC(C(F)(F)F)C3)cc2)cc1 (centres undefined) ?
CHO-K1 Ca ag: 39*; CHO-K1 Ca antag: 9; M1 PAM parental: -10; OX1R antag-1: 8; OX1R antag-2: 45*; CHO parental Ca: 31

Results for O=C(c1ccc([N+](=O)[O-])o1)N1CCCCCC1 ?
CHO-K1 Ca ag: 0; CHO-K1 Ca antag: -3; M1 PAM parental: -12; OX1R antag-1: 28*; OX1R antag-2: -14; CHO parental Ca: 1

Results for CCCCc1c(-c2ccc(OC)cc2)ncn1CCc1ccccc1OC ?
CHO-K1 Ca ag: 10; CHO-K1 Ca antag: 1; M1 PAM parental: 7

How did COC(=O)c1cc(=O)nc(NN=C2c3ccccc3-c3ccccc32)s1 do in these assays?
CHO-K1 Ca ag: 2; CHO-K1 Ca antag: 4; M1 PAM parental: 4

How did N#Cc1ccsc1NC(=O)CN(Cc1ccccc1)Cc1ccccc1 do in these assays?
CHO-K1 Ca ag: 1; CHO-K1 Ca antag: -19; M1 PAM parental: 44*; OX1R antag-1: 13; OX1R antag-2: -37; CHO parental Ca: -51

What do the screens show for `C/C(=N\NC(=O)c1c(Br)cnn1C)c1ccc(NC(=O)c2ccc(F)cc2)cc1`?
CHO-K1 Ca ag: 1; CHO-K1 Ca antag: -10; M1 PAM parental: 14; OX1R antag-1: 10; OX1R antag-2: -12; CHO parental Ca: -7

How did O=C(NCc1cccs1)c1nc(-c2cccs2)no1 do in these assays?
CHO-K1 Ca ag: 0; CHO-K1 Ca antag: 10; M1 PAM parental: -5; OX1R antag-1: 14; OX1R antag-2: -16; CHO parental Ca: 0

What do the screens show for `Cn1cnnc1Sc1ccc(C(=O)OCC(=O)NC2CC2)cc1[N+](=O)[O-]`?
CHO-K1 Ca ag: 1; CHO-K1 Ca antag: -9; M1 PAM parental: 17

What do the screens show for `CC(C)COc1ccc(S(=O)(=O)NNC(=O)c2cc3ccccc3o2)cc1`?
CHO-K1 Ca ag: 7; CHO-K1 Ca antag: 6; M1 PAM parental: 3; OX1R antag-1: 29; OX1R antag-2: 26; CHO parental Ca: 43*
